Results pooled from the literature.
Each line is one published result; the experiments were not run side by side. pIC50: −log10 of the molar value.
CYP2C9: Cytochrome P450 2C9 (CYP2C9, Homo sapiens, UniProt P11712)

Compound	tested on	assay	system	conditions	endpoint	result
COc1cc2c(cc1NC(=O)c1ccc(C(C)(C)C#N)cc1)CCCCC2	NHDF	cell growth or viability, ATP luminescence	–	24 h	CC50	3.57 µM
CCC[C@@](N)(CO)CCc1ccc(OCCCCCC(C)C)cc1	CYP2C9	enzyme activity, inhibitor	–	–	pIC50	< 4.30
C[C@]12CC[C@H](n3ccnc3)CC1=CC[C@@H]1[C@@H]2CC[C@]2(C)C(n3cnc4ccccc43)=CC[C@@H]12.Cl	–	–	male CD-1 mouse, plasma	oral, 10 mg/kg	bioavailability	> 100%
COc1cc2c(cc1C(=O)Nc1ccc(C(C)(C)C#N)cc1)CCCCC2	NHDF	cell growth or viability, ATP luminescence	–	24 h	CC50	94 µM
COc1ccc(S(=O)(=O)Oc2ccc3c(c2)Oc2nc4c(c(N)c2C3c2cccc(OC)c2)CCCC4)cc1 (stereo not shown)	SH-SY5Y	cell growth or viability, MTT	–	100 µM	viability	48.9%
CC[C@@H]1CN2CCc3c([nH]c4cccc(OC)c34)[C@H]2C[C@@H]1/C(=C\OC)C(=O)OC	mouse Hepatocyte	metabolic stability	hepatocytes	–	half-life	11.2 min
Nc1c2c(nc3c1C(c1cccc([N+](=O)[O-])c1)c1ccc(OS(=O)(=O)c4ccc(F)cc4)cc1O3)CCCC2 (stereo not shown)	SH-SY5Y	cell growth or viability, MTT	–	6.3 µM	viability	63.4%
CCCCCn1cc(C(=O)Nc2cccc3ccccc23)c2ccccc21	–	metabolic stability	Sprague-Dawley rat, liver microsomes	1 µM, pH 7.4	half-life	2.21 min
Nc1c2c(nc3c1C(c1ccc(Cl)c(Cl)c1)c1ccc(OCC(=O)c4ccc(Cl)cc4)cc1O3)CCCC2 (stereo not shown)	SH-SY5Y	cell growth or viability, MTT	–	0.4 µM	viability	89.5%
Cc1cc(C)nc(Nc2ncc(C(=O)NCCc3c(C)[nH]c4ccccc34)cn2)c1	–	chemical stability	simulated intestinal fluid	10 µM, pH 6.8	half-life	197 min
CCCCNC(=O)Oc1ccc(OCc2ccccc2)cc1	–	metabolic stability	male Wistar rat, liver S9	1 µM, pH 7.4	half-life	7 min
COC(=O)C1CCN(C(=O)c2ccc(NCc3cnc4nc(N)nc(N)c4n3)cc2)CC1	CYP2C9	enzyme activity, inhibitor, luciferase	–	10 µM	inhibition	-7.15%
Nc1c2c(nc3c1C(c1ccc(Cl)c(Cl)c1)c1ccc(OCC(=O)c4ccccc4)cc1O3)CCCC2 (stereo not shown)	SH-SY5Y	cell growth or viability, MTT	–	25 µM	viability	45.9%
